The nature of data set [1]: Drug metabolism in Sprague-Dawley rat urine assessed as (2S,3S,4S,5R,6S)-6-(5'-allyl-5-(1-hydroxyallyl)-2'-((2S,3R,4S,5S,6R)-3,4,5-trihydroxy-6-(hydroxymethyl)tetrahydro-2H-pyran-2-yloxy)biphenyl-2-yloxy)-3,4,5-trihydroxytetrahydro-2H-pyran-2-carboxylic acid formation at 100 mg/kg, po by UPLC-IT-TOF-MS analysis. The class given is ADME, organism-based. As to conditions: in vivo. In short, it runs like this:
(§1)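 Male/unspecified SD rats (n = 6) housed individually in metabolic cages, dosed orally at 100.0 mg/kg; controls given 0.5% CMC-Na orally. Plasma, urine and faeces collected. LC-IT-TOF-MS on C18 column at 30 °C, formic acid (0.05%) water/acetonitrile gradient 5–100% B over 18 min, 0.2 mL/min; positive and negative ion modes with automatic MS/MS.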

Data set [2] has as its target Melatonin receptor type 1A (Homo sapiens, UniProt P48039). The experiment in a line: Agonist activity at human MT1 receptor expressed in HEK293 cells after 24 hrs by Fluo-8 dye-based calcium assay. The class given is functional, cell-based. In outline: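 Fluo-8 calcium flux in HEK293 cells stably expressing human MT1 or MT2, grown in DMEM + 10% FBS at 37 °C, seeded 4×10^4/well and incubated 24 h. Compounds in DMSO/HBSS at several concentrations; fluorescence read at room temperature (ex 485, em 525 nm). Triplicate wells, three independent experiments; EC50 by nonlinear regression.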

Data set [3] is described as follows: Drug metabolism in Sprague-Dawley rat feces assessed as (2S,3R,4S,5S,6R)-2-(5'-allyl-2'-hydroxy-5-(1-hydroxyallyl)biphenyl-2-yloxy)-6-(hydroxymethyl)tetrahydro-2H-pyran-3,4,5-triol formation at 100 mg/kg, po by UPLC-IT-TOF-MS analysis. The class given is ADME, organism-based. As to conditions: in vivo. In outline: (§2)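 Rats (n = 6) housed in metabolic cages received 100.0 mg/kg orally; controls received 0.5% CMC-Na. Plasma, urine and faeces were collected and analyzed by LC-IT-TOF-MS on a C18 column at 30 °C. Gradient 5–100% acetonitrile with 0.05% formic acid over 18 min at 0.2 mL/min; positive and negative ion MS/MS.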

Data set [4] concerns Mus musculus. Nature of the data set: Antidepressant activity in po dosed Kunming mouse assessed as decrease in immobility time by tail suspension test. The class given is functional. The following applies: read-out: MED. In short, it runs like this: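 Male Kunming mice dosed orally at 10, 20 or 40 mg/kg, with fluoxetine and agomelatine 20 mg/kg as references. Mice were hung by the tail with tape about 1 cm from the tip, 50 cm above a box, for 6 min, isolated from sound and view. Immobility in the last 4 min was video-tracked; n = 10, mean ± SEM.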

The subject of data set [5] is Mus musculus. Nature of the data set: Antidepressant activity in po dosed Kunming mouse assessed as decrease in immobility duration by forced swim test. The class given is functional, organism-based. In outline:
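Male Kunming mice (18–20 g) given 10, 20 or 40 mg/kg orally; fluoxetine and agomelatine 20 mg/kg as references. Each mouse swam 6 min in a cylinder (25 × 15 cm) holding 10 cm of water at 25 ± 1 °C. Immobility over the last 4 min was scored by video tracking; n = 10, mean ± SEM versus vehicle.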

For data set [6], the system named is Mus musculus. Nature of the data set: Increase in 5-hydroxyindole-3-acetic acid level in Kunming mouse hippocampus at 40 mg/kg, po treated for 7 days by HPLC-ECD analysis. The class given is functional, organism-based. In short, it runs like this: (§3)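 Male Kunming mice (18–20 g) given vehicle or 40 mg/kg for 7 days, then killed by cervical dislocation. Frontal cortex, hippocampus, striatum, hypothalamus and thalamus dissected on ice, homogenized in ice-cold 0.2 M perchloric acid with 0.1 mM EDTA, centrifuged 15,000 rpm, 20 min, 4 °C. Supernatant analysed by HPLC-ECD at +0.50 V; phosphate/octanesulfonate mobile phase pH 3.0 with 12% methanol. Levels in ng/g, mean ± SEM.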

A short description of data set [7]: Drug metabolism in Sprague-Dawley rat urine assessed as (2S,3S,4S,5R,6S)-3,4,5-trihydroxy-6-(5-(1-hydroxyallyl)-5'-(1-hydroxypropyl)-2'-((2S,3R,4S,5S,6R)-3,4,5-trihydroxy-6-(hydroxymethyl)tetrahydro-2H-pyran-2-yloxy)biphenyl-2-yloxy)tetrahydro-2H-pyran-2-carboxylic acid formation at 100 mg/kg, po by UPLC-IT-TOF-MS analysis. It is filed as ADME, organism-based. As to conditions: in vivo. In outline: as §1

Data set [8] in a line: Drug metabolism in Sprague-Dawley rat feces assessed as 5-allyl-5'-(1-hydroxyallyl)-2'-((2S,3R,4S,5S,6R)-3,4,5-trihydroxy-6-(hydroxymethyl)tetrahydro-2H-pyran-2-yloxy)biphenyl-2-yl hydrogen sulfate formation at 100 mg/kg, po by UPLC-IT-TOF-MS analysis. It is filed as ADME, organism-based. The following applies: in vivo. In short, it runs like this:
as §2

For data set [9], the system named is Mus musculus. The experiment in a line: Increase in norepinephrine level in Kunming mouse thalamus at 40 mg/kg, po treated for 7 days by HPLC-ECD analysis. The class given is functional, organism-based. In short, it runs like this: as §3
A short description of data set [10]: Drug metabolism in Sprague-Dawley rat urine assessed as (2S,3S,4S,5R,6S)-6-(5,5'-diallyl-2'-methoxybiphenyl-2-yloxy)-3,4,5-trihydroxytetrahydro-2H-pyran-2-carboxylic acid formation at 100 mg/kg, po by UPLC-IT-TOF-MS analysis. The class given is ADME, organism-based. As to conditions: in vivo. In outline:
as §1

Data set [11] relates to Mus musculus. Nature of the data set: Increase in 4-hydroxy-3-methoxyphenylacetic acid level in Kunming mouse hypothalamus at 40 mg/kg, po treated for 7 days by HPLC-ECD analysis. It is filed as functional, organism-based. In outline: as §3
Data set [12] can be described thus: Drug metabolism in Sprague-Dawley rat feces assessed as (2S,3S,4S,5R,6S)-6-(5-acryloyl-2'-hydroxy-5'-(1-hydroxyallyl)biphenyl-2-yloxy)-3,4,5-trihydroxytetrahydro-2H-pyran-2-carboxylic acid formation at 100 mg/kg, po by UPLC-IT-TOF-MS analysis. The class given is ADME, organism-based. The following applies: in vivo. In short, it runs like this:
as §2

Data set [13] relates to Mus musculus. The experiment in a line: Toxicity in Kunming mouse assessed as effect in spontaneous locomotor activity by measuring total number of line crosses at 10 to 40 mg/kg, po by open field test. The following applies: in vivo. It is filed as organism-based. In outline: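 Male Kunming mice, 18–20 g, group-housed at 22 ± 2 °C on 12 h light/dark, given oral doses of 10, 20 or 40 mg/kg before behavioural testing. Each animal placed in the centre of a black open-field box (24 × 24 × 40 cm) for 30 s adaptation, then explored freely for 6 min. Line crossings and distance recorded. Mean ± SEM, n = 10.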

In data set [14] the test system is Mus musculus. Nature of the data set: Increase in 5-hydroxyindole-3-acetic acid level in Kunming mouse frontal cortex at 40 mg/kg, po treated for 7 days by HPLC-ECD analysis. The class given is functional, organism-based. In short, it runs like this: as §3
Data set [15] can be described thus: Drug metabolism in Sprague-Dawley rat feces assessed as (2S,3S,4S,5R,6S)-3,4,5-trihydroxy-6-(5-(1-hydroxyallyl)-5'-(2-hydroxypropyl)-2'-methoxybiphenyl-2-yloxy)tetrahydro-2H-pyran-2-carboxylic acid formation at 100 mg/kg, po by UPLC-IT-TOF-MS analysis. It is filed as ADME, organism-based. The following applies: in vivo. In short, it runs like this: as §2
Data set [16] is described as follows: Drug metabolism in Sprague-Dawley rat urine assessed as 5,5'-diallylbiphenyl-2,2'-diol formation at 100 mg/kg, po by UPLC-IT-TOF-MS analysis. It is filed as ADME, organism-based. The following applies: in vivo. In short, it runs like this:
as §1

A short description of data set [17]: Drug metabolism in Sprague-Dawley rat plasma assessed as (2S,3S,4S,5R,6S)-3,4,5-trihydroxy-6-(5-(1-hydroxyallyl)-5'-(2-hydroxypropyl)-2'-methoxybiphenyl-2-yloxy)tetrahydro-2H-pyran-2-carboxylic acid formation at 100 mg/kg, po by UPLC-IT-TOF-MS analysis. It is filed as ADME, organism-based. The following applies: in vivo. In outline: as §2
A short description of data set [18]: Drug metabolism in Sprague-Dawley rat urine assessed as 5'-acryloyl-2'-hydroxy-5-propionylbiphenyl-2-yl hydrogen sulfate formation at 100 mg/kg, po by UPLC-IT-TOF-MS analysis. As to conditions: in vivo. It is filed as ADME, organism-based. In short, it runs like this:
as §1

Calls of active or inactive are those of the source. The rule behind the calls is not given here.

Sequence of Melatonin receptor type 1A (P48039 whole entry): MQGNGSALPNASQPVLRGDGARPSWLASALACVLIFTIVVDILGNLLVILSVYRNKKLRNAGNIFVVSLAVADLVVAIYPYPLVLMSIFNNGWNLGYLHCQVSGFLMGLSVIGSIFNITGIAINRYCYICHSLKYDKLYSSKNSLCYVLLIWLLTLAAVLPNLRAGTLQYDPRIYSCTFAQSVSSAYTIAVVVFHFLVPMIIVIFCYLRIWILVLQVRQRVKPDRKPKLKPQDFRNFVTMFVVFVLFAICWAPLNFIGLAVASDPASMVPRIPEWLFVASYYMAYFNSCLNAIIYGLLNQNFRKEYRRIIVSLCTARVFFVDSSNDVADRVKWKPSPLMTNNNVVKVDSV

For the compound `C=CCc1ccc(O)c(-c2cc(CC=C)ccc2O[C@@H]2O[C@H](CO)[C@@H](O)[C@H](O)[C@H]2O)c1`, the Drug metabolism result in data set [1] is “Metabolite_Detected”; in data set [3], “Metabolite_Notdetected”; in data set [7] it was “Metabolite_Detected”; in data set [8], “Metabolite_Detected”; in [10] it was “Metabolite_Detected”; in data set [12], “Metabolite_Notdetected”. The Drug metabolism entry in data set [15] is reported as “Metabolite_Notdetected”; in [16] it was “Metabolite_Detected”; in [17] it was “Metabolite_Notdetected”; in data set [18], “Metabolite_Detected”. Further, in data set [2], the EC50 was 397 µM. Further, in the data set on Mus musculus [4], the minimal effective dose turned out to be 10 mg/kg. Besides, the Activity result in the data set with Mus musculus [5] was “Dose-dependent effect”; in the data set on Mus musculus [13], “Non-Toxic”. Further, the result with Mus musculus [6], in the data set on Mus musculus [9], in the data set on Mus musculus [11] and in the data set on Mus musculus [14] was Active.

As usually defined, the EC50 is the concentration at which the effect is half-maximal.

The values above are taken from ChEMBL document CHEMBL4270555, “Synthesis and biological evaluation of magnolol derivatives as melatonergic receptor agonists with potential use in depression” (Eur J Med Chem, 2018).
